ChEMBL document CHEMBL3044720, “Phytotoxic Eremophilanes from Ligularia macrophylla” (J Agric Food Chem, 2007)
Activity calls are given as the source filed them. No cut-off for these calls is given here.

Key:
Lactuca sativa [1] = test: Phytotoxic activity against Lactuca sativa (lettuce) seeds assessed as inhibition of germination at 100 uM at 26 degC measured 7 days post-drug dose; assay type: functional, organism-based
In short: (§1)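 Each well held 5 mg lettuce or 10 mg bentgrass seed plus 250 µL of compound in water with 3% acetone final; acetone/water controls were included. Sealed plates were kept at 26 °C under continuous light (173 µmol/m²/s). Germination was rated visually on a 0–5 scale (0 = no effect, 5 = no germination/growth) against controls, after 7 days for lettuce and 12 days for bentgrass.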

Cucumis sativus [2] = test: Inhibition of photosynthetic electron transport rate in Cucumis sativa Straight Eight (cucumber) cotyledons assessed as chlorophyll fluorescence at 100 uM at 22 degC measured at 2 to 24 hr post-drug treatment under constant light by fluorometer analysis; assay type: functional, organism-based
In short: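 8 mm cotyledon discs were cut from 6-day-old cucumber 'Straight Eight'. Variable chlorophyll fluorescence was read with a pulse-modulated fluorometer before treatment, then at 2, 4, 8 and 24 h. Discs sat in 1 mL 0.1% Tween 20 with 100 µM compound, 0.1% acetone solvent control or 10 µM atrazine, at 22 °C under continuous light; triplicate.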

Coptotermes formosanus [3] = test: Antitermite activity against greater than third-instar stage of Coptotermes formosanus workers/1 soldier in compound-pretreated filter paper assessed as mortality at 0.5% at 26 degC after 21 days (reference value: 3.8 +/-4.8%); assay type: functional
In short: (§2)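 Test material in acetone (100 µL) was blotted onto 2.5 cm filter paper discs, dried several hours, then moistened with 100 µL water. Each dish held 20 workers (third instar or greater) and two soldiers. Dishes were kept at ca. 100% RH and 26 °C, with water-only controls. Four replicates came from different colonies. Mortality was scored daily for 3 weeks, reported as mean and SD, and compared by ANOVA with Fisher LSD (P < 0.05).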

Lactuca sativa [4] = test: Phytotoxic activity against Lactuca sativa (lettuce) seeds assessed as inhibition of germination at 10 uM at 26 degC measured 7 days post-drug dose; assay type: functional, organism-based; in short: as §1
Coptotermes formosanus [5] = test: Antitermite activity against greater than third-instar stage of Coptotermes formosanus workers/1 soldier in compound-pretreated filter paper assessed as mortality at 0.5% at 26 degC after 13 days (reference value: 3.8 +/-4.8%); assay type: functional; in short: as §2
Lactuca sativa [6] = test: Phytotoxic activity against Lactuca sativa (lettuce) seeds assessed as inhibition of germination at 1000 uM at 26 degC measured 7 days post-drug dose; assay type: functional, organism-based; in short: as §1
Allium cepa [7] = test: Inhibition of mitotic cell division in Allium cepa cv. Evergreen (onion) root tips assessed as cell count at prophase stage of cell cycle at 100 to 300 uM at 24 degC; assay type: functional, organism-based
Allium cepa [8] = test: Inhibition of mitotic cell division in Allium cepa cv. Evergreen (onion) root tips assessed as cell count at metaphase stage of cell cycle at 100 to 300 uM at 24 degC; assay type: functional, organism-based
Coptotermes formosanus [9] = test: Antitermite activity against greater than third-instar stage of Coptotermes formosanus workers/1 soldier in compound-pretreated filter paper assessed as filter paper consumption at 0.5% at 26 degC after 21 days (reference value: 41.4 +/-5.6 mg); assay type: functional
Agrostis stolonifera [10] = test: Phytotoxic activity against Agrostis stolonifera seeds assessed as inhibition of germination at 1 uM at 26 degC measured 12 days post-drug dose; assay type: functional, organism-based; in short: as §1
Lemna aequinoctialis [11] = test: Phytotoxic activity against three-frond Lemna paucicostata colonies assessed as growth inhibition at 100 uM after 4 days; assay type: functional, organism-based
In short: (§3)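 Hoagland medium at pH 5.5 was filter-sterilized, with compound added in acetone or EtOH (1% final); tested range 100 to 0.1 µM. Two three-frond colonies from 4–5-day-old stock cultures were placed per well. Total frond area was imaged on days 0–4, and % increase was taken relative to day 0. IC50 came from a four-parameter logistic fit in R drc.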

Allium cepa [12] = test: Inhibition of mitotic cell division in Allium cepa cv. Evergreen (onion) root tips assessed as cell count at telophase stage of cell cycle at 100 to 300 uM at 24 degC; assay type: functional, organism-based
Allium cepa [13] = test: Inhibition of mitotic cell division in Allium cepa cv. Evergreen (onion) root tips assessed as cell count at anaphase stage of cell cycle at 100 to 300 uM at 24 degC; assay type: functional, organism-based
Cucumis sativus [14] = test: Induction of cell membrane integrity disruption in Cucumis sativus (cucumber) cotyledons assessed as electrolyte leakage at 25 degC by conductivity meter analysis; assay type: functional
In short: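 Twenty-five 4 mm cucumber cotyledon discs (~50 mg fresh weight) were bathed in 5 mL of 2% sucrose, 1 mM MES pH 6.5, with 1% (v/v) acetone final in controls and treatments. Incubation was at 25 °C in darkness. Leakage into the bathing medium was followed over time by conductivity; six replicates per treatment.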

Coptotermes formosanus [15] = test: Antitermite activity against greater than third-instar stage of Coptotermes formosanus workers/1 soldier in compound-pretreated filter paper assessed as mortality at 0.5% at 26 degC after 1 day (reference value: 0%); assay type: functional; in short: as §2
Coptotermes formosanus [16] = test: Antitermite activity against greater than third-instar stage of Coptotermes formosanus workers/1 soldier in compound-pretreated filter paper assessed as mortality at 0.5% at 26 degC after 6 days (reference value: 2.5 +/-5%); assay type: functional; in short: as §2
Lactuca sativa [17] = test: Phytotoxic activity against Lactuca sativa (lettuce) seeds assessed as inhibition of germination at 1 uM at 26 degC measured 7 days post-drug dose; assay type: functional, organism-based; in short: as §1
Lemna aequinoctialis [18] = test: Phytotoxic activity against three-frond Lemna paucicostata colonies assessed as growth inhibition after 4 days; assay type: functional, organism-based; conditions: 96 h; in short: as §3
Agrostis stolonifera [19] = test: Phytotoxic activity against Agrostis stolonifera seeds assessed as inhibition of germination at 10 uM at 26 degC measured 12 days post-drug dose; assay type: functional, organism-based; in short: as §1
Cucumis sativus [20] = test: Inhibition of photosynthetic electron transport rate in Cucumis sativa Straight Eight (cucumber) cotyledons assessed as chlorophyll fluorescence at 10 uM at 22 degC measured at 2 to 24 hr post-drug treatment under constant light by fluorometer analysis; assay type: functional, organism-based
In short: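 Cotyledon discs (8 mm) were cut from 6-day-old plants. Induced variable chlorophyll fluorescence was read on a pulse-modulated fluorometer before each disc was placed in 1 mL of 0.1% Tween 20, with or without treatment; the solvent control was 0.1% acetone. Discs were kept at 22 °C under continuous light and read again at 2, 4, 8 and 24 h. Each treatment was run in triplicate.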

Agrostis stolonifera [21] = test: Phytotoxic activity against Agrostis stolonifera seeds assessed as inhibition of germination at 100 uM at 26 degC measured 12 days post-drug dose; assay type: functional, organism-based; in short: as §1
Agrostis stolonifera [22] = test: Phytotoxic activity against Agrostis stolonifera seeds assessed as inhibition of germination at 1000 uM at 26 degC measured 12 days post-drug dose; assay type: functional, organism-based; in short: as §1
[23] = system: Colletotrichum gloeosporioides; test: Antifungal activity against Colletotrichum gloeosporioides assessed as growth inhibition at 10 ug after 4-5 days by direct bioautography; assay type: functional, organism-based
In short: (§4)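 Direct TLC bioautography against strawberry-anthracnose Colletotrichum isolates grown on PDA at 24 ± 2 °C under a 12 h photoperiod. Conidia were harvested from 7–10-day cultures and filtered. Developed plates carrying 10 µg/spot were sprayed with 10^5 spores/mL and held in a moisture chamber for 4 days at 26 °C with a 12 h photoperiod. Zone diameters were measured 4–5 days after treatment.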

Colletotrichum acutatum = test: Antifungal activity against Colletotrichum acutatum assessed as diameter of growth inhibitory zone at 10 ug after 4-5 days by direct bioautography; assay type: functional; in short: as §4
Colletotrichum fragariae = test: Antifungal activity against Colletotrichum fragariae assessed as growth inhibition at 10 ug after 4-5 days by direct bioautography; assay type: functional, organism-based; in short: as §4

SMILES | inhibition (Lactuca sativa [1]) | mortality (Coptotermes formosanus [3]) [%] | inhibition (Lactuca sativa [4]) | mortality (Coptotermes formosanus [5]) [%] | inhibition (Lactuca sativa [6]) | Activity (Coptotermes formosanus [9]) [mg] | inhibition (Agrostis stolonifera [10]) | growth inhibition (GI) (Lemna aequinoctialis [11]) | mortality (Coptotermes formosanus [15]) [%] | mortality (Coptotermes formosanus [16]) [%] | inhibition (Lactuca sativa [17]) | inhibition (Agrostis stolonifera [19]) | inhibition (Agrostis stolonifera [21]) | also measured
Cc1coc2c1[C@@H]1OC(=O)[C@H]3CCC[C@H](C2)[C@@]31C | inactive | 8.8 | inactive | 3.8 | inactive | 43.1 | inactive | inactive | 1.3 | 1.3 | inactive |  |  | inhibition (Cucumis sativus [2]): inactive; inhibition (Allium cepa [7]): inactive; inhibition (Allium cepa [8]): inactive; inhibition (Allium cepa [12]): inactive; inhibition (Allium cepa [13]): inactive; Activity (Cucumis sativus [14]): inactive
C/C=C(/C)C(=O)O[C@@H]1c2c(C)coc2C[C@@]2(O)CCC[C@H](C)[C@@]12C | inactive | 18.8 | inactive | 16.3 |  | 16.5 | inactive |  | 1.3 | 3.8 | inactive | inactive |  | inhibition (Cucumis sativus [2]): Active; inhibition (Allium cepa [7]): inactive; inhibition (Allium cepa [8]): inactive; inhibition (Allium cepa [12]): inactive; inhibition (Allium cepa [13]): inactive; Activity (Cucumis sativus [14]): inactive; IC50 (Lemna aequinoctialis [18]): 2940 nM
CCNc1nc(Cl)nc(NC(C)C)n1 |  |  |  |  |  |  |  |  |  |  |  |  |  | inhibition (Cucumis sativus [20]): inactive
C=C1COC(=O)[C@@]12C[C@H]1CC[C@@H](OC(=O)/C(C)=C\C)[C@H](C)C1(C)C2 (single isomer, unassigned) | inactive | 2.5 | inactive | 2.5 |  | 40 | inactive | inactive | 0 | 2.5 | inactive | inactive | inactive | 
CC1=C2C3OC(=O)[C@H]4CCC[C@H](C[C@@H]2OC1=O)[C@]34C (single isomer, unassigned) | inactive |  | inactive |  |  |  | inactive | inactive |  |  | inactive | inactive | inactive | inhibition (Agrostis stolonifera [22]): Active
CCCCC/C=C\C/C=C\CCCCCCCC(=O)O [LINOLEIC ACID] | inactive | 6.3 | inactive | 5 | inactive | 44.6 | inactive |  | 2.5 | 3.8 | inactive | inactive | inactive | growth inhibition (GI) [23]: inactive; Activity (Colletotrichum acutatum): 2.9 mm; growth inhibition (GI) (Colletotrichum fragariae): inactive
CC/C=C\C/C=C\C/C=C\CCCCCCCC(=O)O [LINOLENIC ACID] | inactive | 6.3 | inactive | 5 | inactive | 44.2 | inactive |  | 0 | 0 | inactive | inactive | inactive | growth inhibition (GI) [23]: inactive; Activity (Colletotrichum acutatum): 2.9 mm; growth inhibition (GI) (Colletotrichum fragariae): inactive; inhibition (Agrostis stolonifera [22]): inactive
